In PMC8668982 (The Journal of Biological Chemistry, 2021):
Substitutions are numbered along the chain they refer to.

What was measured:
TnIYD [1] = molecular target: T1, TnIYD (Thermotoga neapolitana, UniProt B9K712); test: Catalytic dehalogenation, steady-state kinetics; type: biochemical; conditions: for Km / kcat: substrate of TnIYD
T1 sequence (B9K712 1-186): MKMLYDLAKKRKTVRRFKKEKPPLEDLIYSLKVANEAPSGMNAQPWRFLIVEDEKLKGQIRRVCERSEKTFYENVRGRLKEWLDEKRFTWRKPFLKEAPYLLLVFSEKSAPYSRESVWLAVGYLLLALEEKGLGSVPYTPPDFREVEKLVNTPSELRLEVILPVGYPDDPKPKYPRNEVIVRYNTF

TnIYD [2] = molecular target: T1, TnIYD; test: Active site ligand binding by quenching of FMNox fluorescence, wild-type TnIYD
TnIYD Y112A/W82A/F88A = molecular target: T2, TnIYD Y112A/W82A/F88A (Thermotoga neapolitana, UniProt B9K712, F88A/W82A/Y112A); type: binding
T2 sequence (B9K712 1-186 W82A/F88A/Y112A): T1 sequence (B9K712 1-186) with W82A, F88A, Y112A
Procedure, shortened: (§1)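 C-terminal His6-tagged T. neapolitana IYD variants, made by mutagenesis, were expressed in E. coli Rosetta2 and purified on Ni-NTA. They were incubated with ~300 μM FMN and quantified by bound-FMN A450. Excitation was 450 nm and emission 516–526 nm. Dilution-corrected F/F0 versus ligand was fit to a two-state binding isotherm.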

TnIYD Y112A = molecular target: T3, TnIYD Y112A (Thermotoga neapolitana, UniProt B9K712, Y112A); test: Active site ligand binding by quenching of FMNox fluorescence, Y112A variant
T3 sequence (B9K712 1-186 Y112A): T1 sequence (B9K712 1-186) with Y112A
Procedure, shortened: as §1

TnIYD M41K = molecular target: T4, TnIYD M41K (Thermotoga neapolitana, UniProt B9K712, M41K); test: Active site ligand binding by quenching of FMNox fluorescence, M41K variant
T4 sequence (B9K712 1-186 M41K): T1 sequence (B9K712 1-186) with M41K
Procedure, shortened: as §1

TnIYD M41F = molecular target: T5, TnIYD M41F (Thermotoga neapolitana, UniProt B9K712, M41F); test: Active site ligand binding by quenching of FMNox fluorescence, M41F variant
T5 sequence (B9K712 1-186 M41F): T1 sequence (B9K712 1-186) with M41F
Procedure, shortened: as §1

IYD from mesophiles = conditions: cited from earlier work
TnIYD M41A = molecular target: T6, TnIYD M41A (Thermotoga neapolitana, UniProt B9K712, M41A); test: Active site ligand binding by quenching of FMNox fluorescence, M41A variant
T6 sequence (B9K712 1-186 M41A): T1 sequence (B9K712 1-186) with M41A
Procedure, shortened: as §1

TnIYD M41A/Y112A = molecular target: T7, TnIYD M41A/Y112A (Thermotoga neapolitana, UniProt B9K712, M41A/Y112A); type: binding
T7 sequence (B9K712 1-186 M41A/Y112A): T1 sequence (B9K712 1-186) with M41A, Y112A
Procedure, shortened: as §1

Oc1ccccc1I [2-IP, 2-iodophenol]
difference in Km values for I-Tyr and 2-IP (TnIYD [1]; 25 °C): 19,000 fold | difference of kcat relative to the kcat value of I-Tyr (TnIYD [1]; 25 °C): 2 fold | efficiency (kcat/Km) relative to that for iodotyrosine (TnIYD [1]; 25 °C): less than 0.01% | Km (TnIYD [1]; 25 °C): 4.2 mM | kcat (TnIYD [1]; 25 °C): 0.014 ± 0.001 s⁻¹ | increase of kcat at 60 °C relative to 25 °C (TnIYD [1]; 60 °C vs 25 °C): less than 8 fold | Km (TnIYD [1]; 60 °C): 6.6 mM | kcat (TnIYD [1]; 60 °C): 0.108 ± 0.005 s⁻¹ | kcat/Km smaller than that for I-Tyr (TnIYD [1]; at both temperatures (25 °C and 60 °C)): more than 10,000 fold | Kd (TnIYD [2]): 31 ± 1 µM

N[C@@H](Cc1ccc(O)cc1)C(=O)O [Tyr, tyrosine]
Kd (TnIYD Y112A/W82A/F88A): 1200 ± 20 µM | weakening of binding by W82A/F88A/Y112A triple mutant relative to wt TnIYD (TnIYD Y112A/W82A/F88A; 25 °C): more than 2600 fold | Kd (TnIYD Y112A): 0.9 ± 0.1 µM | Kd (TnIYD [2]): 0.45 ± 0.07 µM | Kd (TnIYD M41K): 7.4 ± 0.2 µM | decrease of affinity by M41K variant relative to wt TnIYD (TnIYD M41K; 25 °C): 16 fold | Kd (TnIYD M41F): 0.09 ± 0.06 µM | enhancement of binding by M41F variant relative to wt TnIYD (TnIYD M41F; 25 °C): 5 fold | affinity of Tyr to IYD from mesophiles (IYD from mesophiles): too weak to measure | Kd (TnIYD M41A): 1.6 ± 0.2 µM | weakening of affinity by M41A substitution relative to wt TnIYD (TnIYD M41A; 25 °C): 3.6 fold | Kd (TnIYD M41A/Y112A): 0.95 ± 0.09 µM | decrease of affinity by M41A/Y112A variant relative to wt TnIYD (TnIYD M41A/Y112A; 25 °C): 2 fold
